Compound activity: PubChem BioAssay, several laboratories
CHOP UPR activ: activators of apoptotic arm of unfolded protein response (CHOP); CHO-CHOP luciferase reporter, UPR activation, luminescence; percent of tunicamycin response over DMSO baseline; activation, % at 10 µM; AID 449763; actives 0.34% (n = 330,000);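 active means at 10 µM dose, activation of 40% or more, normalized to positive control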
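System: CHO-CHOP luciferase reporter cell line; amount: 500 cells/well; buffer or medium: F12 medium containing 10% fetal bovine serum; incubation: 6 h compound exposure at 37 °C after overnight seeding; measured by: luciferase luminescence after 10 min with Steady-Glo reagent; evaluation: % reporter activation, DMSO baseline versus tunicamycin full activation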
CHOP inh: CHOP inhibition in unfolded protein response. AID 2732. CHO-K1 CHOP-promoter luciferase, tunicamycin-induced, 15-18 h. actives 3.8% (n = 220,000). inhibition, % at 10 µM;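 active means compounds that reduced the stress-induced luciferase reporter signal by more than about 70% of percent inhibition, limit read from the data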
Dynein cargo inh: dynein cargo transport inhibition | 3617.4 mouse cells, GR-EGFP nuclear translocation imaging; test concentration mostly 20 µM; stimulated with dexamethasone, 1 µM; hits give low values | z-score, hits read low | actives 0.47% (n = 220,000);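 active means plate z-score of nuclear minus cytoplasmic receptor signal below a set negative limit, without overly bright fluorescence or cell loss, cut at about -3.5 in these data, passing the limit was not always enough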;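 further: z-score of nuclear minus cytoplasmic ring GR-EGFP intensity difference per well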
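medium = tetracycline-free induction medium containing charcoal-stripped FBS | also added = 1.0 µM final dexamethasone stimulus | schedule = 48 h induction, 1 h compound, 30 min dex at 37 °C | technique = fixed, Hoechst-stained cells imaged at 10x for EGFP | measure = GR-EGFP nuclear translocation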
B2AR ag: activates human beta-2 adrenergic receptor causing internalization | Am2.2-beta2AR cells, FAP receptor internalization, flow cytometry | response, % (no concentration beside the values) | actives 0.43% (n = 340,000) | AID 504454;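 active means response above a set limit, near 3 SD of response in nonfluorescent compounds, cut at about 42% in these data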
Target sequence (P07550 whole entry, looked up): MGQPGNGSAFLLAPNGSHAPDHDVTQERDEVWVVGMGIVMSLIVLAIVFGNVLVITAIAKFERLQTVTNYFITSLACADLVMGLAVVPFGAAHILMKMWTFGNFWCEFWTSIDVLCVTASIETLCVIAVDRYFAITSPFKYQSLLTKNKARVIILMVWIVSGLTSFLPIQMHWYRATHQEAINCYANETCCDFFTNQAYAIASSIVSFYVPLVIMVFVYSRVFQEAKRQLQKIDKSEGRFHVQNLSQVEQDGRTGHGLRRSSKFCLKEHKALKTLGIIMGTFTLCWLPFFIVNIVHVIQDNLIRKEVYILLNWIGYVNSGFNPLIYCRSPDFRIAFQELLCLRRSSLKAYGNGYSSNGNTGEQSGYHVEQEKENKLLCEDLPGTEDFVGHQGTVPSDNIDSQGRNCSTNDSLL
pCIP destab: lowers stability of the mouse p/CIP coactivator protein. Q05BA5. actives 0.01% (n = 290,000). AID 1984. decrease of EGFP signal, % at 10 µM. F442A p/CIP-EGFP cells, EGFP fluorescence, 16 h;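 active means EGFP signal decrease of at least 30% at 10 µM or well 3 SD below plate mean, unless failing retest; inactive means the rest, including hits failing retest or dose response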
UPR XBP1 act: adaptive UPR (XBP1) activation | activation, % at 20 µM | CHO-XBP1 luciferase reporter, IRE1-XBP1 UPR activation, luminescence; percent of tunicamycin response, DMSO as zero | actives 0.33% (n = 330,000) | AID 463104;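 active means versus positive control, 20 µM dose yields 30% or more activation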
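Material: IRE1-XBP1 luciferase reporter CHO line / Quantity: one thousand reporter cells per well / Buffer or medium: F12 with 10% serum / Compound: 20 µM single concentration, DMSO 1% / Times: 6 h treatment, 37 °C / Detection: Steady-Glo luciferase glow luminescence, 10 min after reagent addition / Benchmarks: tunicamycin high, DMSO low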
Numbers stand for hits; i = inactive; nt = no result given. This excerpt belongs to a sample that is enriched for hits.

SMILES	CHOP UPR activ	CHOP inh	Dynein cargo inh	B2AR ag	pCIP destab	UPR XBP1 act
Cc1sc2ncnc(N3CCN(CCOc4ccc(Cl)cc4)CC3)c2c1C	i	92	i	i	i	i
CC(=O)Nc1c([N+](=O)[O-])cc2[nH]c(=O)[nH]c2c1[N+](=O)[O-]	i	i	i	i	i	i
COc1ccc(OC)c(C(=O)CSc2nnc(-c3ccc(OC)c(OC)c3)o2)c1	nt	80.4	i	nt	i	nt
O=C(NCC1OCCc2ccccc21)c1ccco1 (stereo unspecified)	i	i	i	i	i	i
COc1ccccc1/C=C/C(=O)c1cc(Br)ccc1OC(=O)c1ccco1	i	nt	-5.3	i	nt	i
COc1ccc(N2CCC(CNS(=O)(=O)c3cccc(C(F)(F)F)c3)C2)cc1 (stereo unspecified)	i	74	i	i	i	i
COc1ccc(C2C(C#N)=C(N)Oc3cc(N)ccc32)cc1 (stereo unspecified)	i	nt	nt	i	i	i
O=C(NC1C/C(=N/O)c2cc3c(cc21)OCO3)C(F)(F)F (stereo unspecified)	i	i	i	i	i	i
CC12CN(NC(=O)c3ccccc3F)C3(C#N)CC1CCC23C (stereo unspecified)	i	i	i	i	i	i
FC(F)(F)c1nc(-c2ccncc2)ncc1-c1nnnn1-c1ccccc1	i	i	i	i	i	i
O=C(Cc1csc(N2CCOCC2)n1)N/N=C/c1ccc(O)c(O)c1O	nt	i	i	46	i	nt
O=C(NNc1nc2ccccc2s1)Nc1ccc(F)cc1	i	i	i	i	i	i
Cc1ccccc1Cn1c(C(=O)OC(C)C)cc2c1ccn2C	i	i	i	i	i	i
O=C(OCCN1C(=O)c2ccccc2C1=O)c1cc(S(=O)(=O)N2CCOCC2)ccc1Cl	i	i	i	i	i	i
Nc1nc(Cn2nnc(-c3ccccc3Cl)n2)nc(N2CCOCC2)n1	i	i	i	i	i	i
O=C(O)c1cccc2c1C(=O)c1ccccc1-2	i	i	i	i	i	i
Cc1ccc(C=C2C(Cl)=C(Cl)C(Cl)=C2Cl)cc1	i	107	-6.2	nt	i	i
O=C1N/C(=C/c2ccc(N3CCOCC3)o2)C(=O)N1c1ccccc1	nt	i	-6.19	i	i	nt
CCCCc1nc2c(C)c(N)cnc2n1Cc1cccc([N+](=O)[O-])c1	i	nt	nt	i	i	i
COc1ccc(CNc2cccc(F)c2)cc1Br	i	86	i	i	i	i
C=CCC(C)(NCc1ccccc1)c1ccc(C)cc1 (stereo unspecified)	i	75.2	i	i	i	i
CC(CC(=O)O)Nc1ccccc1O (stereo unspecified)	i	i	i	i	i	i
COc1ccc(-n2c(C)nc3c(cnn3-c3ccc(Cl)cc3)c2=O)cc1	i	83	i	i	i	i
CC1CC(C)CN(C(=O)c2nn(C)c3c2CS(=O)(=O)c2ccccc2-3)C1 (stereo unspecified)	i	nt	nt	i	i	i
Cc1ccc(N2C(=S)N=C(Nc3ccccc3C)C23CCOC(C)(C)C3)cc1 (stereo unspecified)	i	84	i	i	i	i
SMILES	CHOP UPR activ	CHOP inh	Dynein cargo inh	B2AR ag	pCIP destab	UPR XBP1 act
CCOc1c(Cl)cc(CNCC(C)C)cc1OC	i	i	i	i	i	i
O=C(Nc1ccc(N2CCOCC2)cc1)c1cnsn1	i	78.1	i	i	i	i
COC(=O)Cc1cccc2c(=O)c3ccccc3oc12	i	i	i	i	i	i
Cc1ccccc1Cn1ccc(NC(=O)CCSc2nc(-c3ccco3)cc(C(F)(F)F)n2)n1	i	i	i	i	i	i
CC(C)(C)C(=O)Nc1cc(S(=O)(=O)Nc2ccc(Cl)cc2)ccc1Cl	i	74.9	i	i	i	i
CCN(CC)c1nc(Nc2ccccc2)nc(Oc2ccc(=O)n(C)n2)n1	i	71.3	i	i	i	i
Cn1nc(C(F)(F)F)c(-c2ccc(Br)cc2)c1NC(=O)Nc1ccc(F)cc1F	i	77	i	i	i	i
Fc1ccc(-n2cc(-c3ccccc3)c3c(N4CCOCC4)ncnc32)cc1	i	70	i	i	i	i
O=C(NCCc1ccc(Cl)cc1)Nc1ccc(Cl)cc1	i	i	i	i	i	i
CCN(CC)c1nc(OCCNC(=O)Nc2ccccc2)nc(N(CC)CC)n1	i	90	i	i	i	i
CCc1ccc(-c2cn3nc(C)c(C)nc3n2)cc1	i	91.9	i	i	i	i
CC(C(=O)N1CCc2ccccc21)N(C)CC(=O)Nc1cccc(F)c1 (stereo unspecified)	i	nt	nt	i	nt	i
c1ccc(-c2nc3nonc3nc2-c2ccccc2)cc1	i	85	i	i	i	i
Oc1cccc(/C=N/Nc2cc(N3CCOCC3)nc(N3CCOCC3)n2)c1	i	i	i	i	i	i
COc1cc(/C=C2\SC(=O)N(CCN)C2=O)ccc1OS(=O)(=O)c1cc(C)ccc1C	nt	93.0	i	i	i	nt
COCCCn1c(=O)/c(=C/c2ccccc2OC(F)F)s/c1=C(\C#N)C(=O)NCCOC	nt	nt	nt	i	nt	nt
COc1cccc(OCCNC(=O)CSc2ccc(C(F)(F)F)cc2[N+](=O)[O-])c1	i	84.7	i	i	i	i
O=C(C1CCC1)N1CCc2cc(S(=O)(=O)NCCN3CCN(c4ccccc4F)CC3)ccc21	i	74	i	i	i	i
CCOc1ccc(NC(=O)/C=C/c2ccc(OC)cc2)c([N+](=O)[O-])c1	i	i	i	i	i	i
CCN(c1ccccc1)S(=O)(=O)c1ccc(C(=O)NNC(=O)c2ccccc2F)cc1	i	nt	nt	i	nt	i
O=C(NCCC1=CCCCC1)c1cccc2c1C(=O)N(C1CCCCC1)C2	i	85	i	i	i	i
Cc1ccsc1/C=N/Nc1ccc(C(=O)O)cc1	i	nt	nt	i	i	i
Cc1noc(C)c1C(=O)OC(C)C(=O)Nc1ccc(C(N)=O)cc1 (stereo unspecified)	i	nt	nt	i	nt	i
COc1ccc(CNC(=O)C/C(C)=N/NC(=O)c2ccc(OC)cc2OC)cc1	i	nt	nt	i	i	i
Fc1ccc(-c2nc(-c3cccs3)[nH]c2-c2ccc(F)cc2)cc1	i	74	i	i	i	i
CN1C(=O)Cc2cc(S(=O)(=O)N3CCN(c4cccc(Cl)c4)CC3)ccc21	i	nt	nt	i	i	i
